# Laboratory results reported in ChEMBL document CHEMBL3352424, “Synthesis, biological evaluation and 3D-QSAR study of hydrazide, semicarbazide and thiosemicarbazide derivatives of 4-(adamantan-1-yl)quinoline as anti-tuberculosis agents” (Eur J Med Chem, 2014).
# Experiments:
# L929 = assay: Cytotoxicity against mouse L929 cells assessed as reduction in cell viability up to 200 ug/ml after 5 days by MTT assay; assay type: cell-based; details: l929, 120 h
# In short: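 MTT viability assay in mouse fibroblasts, run on compounds active against TB, with 200 µg/mL as the highest test concentration.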
# [1] = system: Mycobacterium tuberculosis; assay: Antitubercular activity against Mycobacterium tuberculosis H37Rv strain; assay type: functional
# [2] = system: Mycobacterium tuberculosis; assay: Antitubercular activity against Mycobacterium tuberculosis H37Rv strain at 6.25 ug/ml by microplate alamar blue assay; assay type: functional
# [3] = system: Mycobacterium tuberculosis; assay: Antitubercular activity against Mycobacterium tuberculosis H37Rv strain by BACTEC 460 radiometric assay; assay type: functional, organism-based
# [4] = system: Mycobacterium tuberculosis; assay: Antitubercular activity against Mycobacterium tuberculosis H37Rv strain at 1.56 ug/ml by microplate alamar blue assay; assay type: functional
SMILES,Activity (L929),MIC99 [1] [µg/mL],inhibition at 6.25 µg/mL [2] [%],IC50 [3] [µM],MIC90 [3] [µg/mL],inhibition at 1.56 µg/mL [4] [%]
NNC(=O)c1cc(C23CC4CC(CC(C4)C2)C3)c2ccccc2n1,Non-toxic,3.12,–,–,–,–
CC(=O)NNC(=O)c1cc(C23CC4CC(CC(C4)C2)C3)c2ccccc2n1,Non-toxic,–,5,324,6.25,–
CCCCCCCCCCC(=O)NNC(=O)c1cc(C23CC4CC(CC(C4)C2)C3)c2ccccc2n1,Non-toxic,–,32,26.9,6.25,–
O=C(NNC(=O)c1ccco1)c1cc(C23CC4CC(CC(C4)C2)C3)c2ccccc2n1,Non-toxic,–,0,–,6.25,–
O=C(NNC(=O)c1c(F)c(F)c(F)c(F)c1F)c1cc(C23CC4CC(CC(C4)C2)C3)c2ccccc2n1,Non-toxic,–,88,1.66,6.25,–
O=C(NNC(=O)c1cccs1)c1cc(C23CC4CC(CC(C4)C2)C3)c2ccccc2n1,Non-toxic,–,9,148,6.25,–
O=C(NNC(=O)N1CCOCC1)c1cc(C23CC4CC(CC(C4)C2)C3)c2ccccc2n1,Non-toxic,–,3,468,6.25,–
O=C(NNC(=O)c1cc(C23CC4CC(CC(C4)C2)C3)c2ccccc2n1)c1ccccc1,Non-toxic,–,12,107,6.25,–
O=C(NNC(=O)c1cc(C23CC4CC(CC(C4)C2)C3)c2ccccc2n1)c1cccc(C(F)(F)F)c1,Non-toxic,–,69,5.75,6.25,–
O=C(NNC(=O)c1cc(C23CC4CC(CC(C4)C2)C3)c2ccccc2n1)c1ccncc1,Non-toxic,–,56,11.5,6.25,–
O=C(NNC(=O)c1cccc2ccccc12)c1cc(C23CC4CC(CC(C4)C2)C3)c2ccccc2n1,Non-toxic,–,88,4.47,6.25,–
O=C(NNC(=O)c1cc(C23CC4CC(CC(C4)C2)C3)c2ccccc2n1)c1cccnc1,Non-toxic,–,74,5.13,6.25,–
O=C(NNC(=O)C12CC3CC(CC(C3)C1)C2)c1cc(C23CC4CC(CC(C4)C2)C3)c2ccccc2n1,Non-toxic,–,87,1.95,6.25,–
O=C(NNC(=O)c1cc(C23CC4CC(CC(C4)C2)C3)c2ccccc2n1)c1ccc2ccccc2c1,Non-toxic,–,90,4.68,6.25,–
O=C(NNC(=S)Nc1ccccc1)c1cc(C23CC4CC(CC(C4)C2)C3)c2ccccc2n1,Non-toxic,–,12,100,6.25,–
O=C(NNC(=S)NC1CCCCC1)c1cc(C23CC4CC(CC(C4)C2)C3)c2ccccc2n1,Non-toxic,–,0,–,6.25,–

SMILES,Activity (L929),MIC99 [1] [µg/mL],inhibition at 6.25 µg/mL [2] [%],IC50 [3] [µM],MIC90 [3] [µg/mL],inhibition at 1.56 µg/mL [4] [%]
O=C(NNC(=S)Nc1cccc2ccccc12)c1cc(C23CC4CC(CC(C4)C2)C3)c2ccccc2n1,Non-toxic,–,44,15.8,6.25,–
O=C(NNC(=S)Nc1cccc(Cl)c1Cl)c1cc(C23CC4CC(CC(C4)C2)C3)c2ccccc2n1,Non-toxic,–,74,4.17,6.25,–
COc1ccc(OC)c(NC(=S)NNC(=O)c2cc(C34CC5CC(CC(C5)C3)C4)c3ccccc3n2)c1,Non-toxic,–,81,2.82,6.25,–
O=C(NNC(=S)Nc1cc(Cl)ccc1Cl)c1cc(C23CC4CC(CC(C4)C2)C3)c2ccccc2n1,Non-toxic,–,43,15.8,6.25,–
Cc1ccc(NC(=S)NNC(=O)c2cc(C34CC5CC(CC(C5)C3)C4)c3ccccc3n2)cc1,Non-toxic,–,23,45.7,6.25,–
Cc1cccc(C)c1NC(=S)NNC(=O)c1cc(C23CC4CC(CC(C4)C2)C3)c2ccccc2n1,Non-toxic,–,51,12.3,6.25,–
CCc1ccccc1NC(=S)NNC(=O)c1cc(C23CC4CC(CC(C4)C2)C3)c2ccccc2n1,Non-toxic,–,89,1.58,6.25,–
O=C(NNC(=S)Nc1ccc([N+](=O)[O-])cc1Cl)c1cc(C23CC4CC(CC(C4)C2)C3)c2ccccc2n1,Non-toxic,–,96,0.49,6.25,–
COc1ccc(C)cc1NC(=S)NNC(=O)c1cc(C23CC4CC(CC(C4)C2)C3)c2ccccc2n1,Non-toxic,–,12,91.2,6.25,–
O=C(NNC(=S)Nc1ccc([N+](=O)[O-])cc1)c1cc(C23CC4CC(CC(C4)C2)C3)c2ccccc2n1,Non-toxic,–,94,0.794,6.25,–
CCNC(=S)NNC(=O)c1cc(C23CC4CC(CC(C4)C2)C3)c2ccccc2n1,Non-toxic,–,72,5.89,6.25,–
C=CCNC(=S)NNC(=O)c1cc(C23CC4CC(CC(C4)C2)C3)c2ccccc2n1,Non-toxic,–,77,4.07,6.25,–
CC(C)(C)NC(=S)NNC(=O)c1cc(C23CC4CC(CC(C4)C2)C3)c2ccccc2n1,Non-toxic,–,90,1.58,6.25,–
O=C(NNC(=S)NCCc1ccccc1)c1cc(C23CC4CC(CC(C4)C2)C3)c2ccccc2n1,Non-toxic,–,47,14.5,6.25,–
O=C(NNC(=O)c1cc(C23CC4CC(CC(C4)C2)C3)c2ccccc2n1)Nc1ccc(OC(F)(F)F)cc1,Non-toxic,–,99,0.427,3.12,50
C=CCCCCCCCCC(=O)NNC(=O)c1cc(C23CC4CC(CC(C4)C2)C3)c2ccccc2n1,Non-toxic,–,50,12.9,6.25,–
